One series has as its system SK-BR-3. The series can be described thus: Antiproliferative activity against human SK-BR-3 cells incubated for 72 hrs by MTT assay. In kind it is functional, cell-based. The settings on record: SK-BR-3, 72 h. The method, boiled down:
(§1)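 Cells seeded at 5 × 10^3/well and allowed to attach overnight, then washed with PBS. Compound diluted from 10 mM DMSO stock into medium (100 ng/mL HGF added for c-Met-expressing cells), in triplicate, 72 h at 37 °C. MTT added for 4 h, formazan dissolved in DMSO, absorbance read at 570 nm. Cell numbers taken from a standard curve; IC50 calculated.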
A general note: Formazan colour is commonly taken as a measure of viable cells.

The test system of series [1] is MCF7. In words: Antiproliferative activity against human MCF7 cells incubated for 72 hrs by MTT assay. In kind it is functional, cell-based. The note with it: MCF7, 72 h. The method in brief:
as §1

For series [2], the system named is MDA-MB-231. In words: Anti-invasive activity in human MDA-MB-231 cells after 24 hrs […]. In kind it is functional, cell-based. The note with it: MDA-MB-231, 24 h.
Series [3] has as its target Serine/threonine-protein kinase mTOR (Homo sapiens) (UniProt P42345). The series can be described thus: Inhibition of mTOR in human MDA-MB-231 cells assessed as reduction in phosphorylated 4E-BP1 level at 0.25 to 0.5 uM by Western blot analysis. In kind it is cell-based. The settings on record: dose 0.25-0.5 µM. The method in brief: (§2)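 Cells seeded at 5 × 10^5 per 100 mm dish and allowed to attach overnight. Treated with compound or DMSO for 72 h (HGF 100 ng/mL added for MDA-MB-231). Lysed in RIPA buffer with protease inhibitors. 30 μg protein run on SDS-PAGE, transferred to PVDF, blocked in 5% BSA/TBST. Primary antibodies overnight at 4 °C, HRP secondary antibodies, chemiluminescent detection.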

In series [4] the test system is MDA-MB-231. The series can be described thus: Induction of autophagy in human MDA-MB-231 cells assessed as increase in beclin-1 level at 0.4 to 0.8 uM by Western blotting analysis. The settings on record: dose 0.4-0.8 µM. The series is classed as functional, cell-based. The method in brief:
as §2
(In general: A western blot detects proteins with antibodies after separation by electrophoresis.)

Series [5] has as its system MDA-MB-231. In words: Induction of autophagy in human MDA-MB-231 cells assessed as autophagic vacuoles by microscopic analysis. The series is classed as functional, cell-based. The method, boiled down:
(§3)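 Cells of each line treated with compound and examined by light microscopy for autophagic vacuoles, compared with control cells.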

A further series concerns MDA-MB-468. In words: Induction of autophagy in human MDA-MB-468 cells assessed as autophagic vacuoles by microscopic analysis. The series is classed as functional, cell-based. The method, boiled down:
as §3

A further series deals with BT-474. The series can be described thus: Induction of autophagy in human BT-474 cells assessed as autophagic vacuoles by microscopic analysis. In kind it is functional, cell-based. The method in brief:
as §3

For series [6], the system named is MCF7. In words: Inhibition of colony formation in human MCF7 cells assessed as reduction in colony diameter at 0.2 uM incubated for 8 days by inverted phase contrast microscopic analysis (reference value: 50 micrometer). The series is classed as functional. The settings on record: time 8 day. The method, boiled down: (§4)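 Soft agar assay: 5 × 10^3 MCF-7 cells per well in a cell/agar matrix layered over a base agar layer. Overlaid with 10% serum medium containing 0.2 or 0.6 μM compound, or DMSO. Colonies photographed under inverted phase-contrast microscopy after 8 days. Matrix then solubilized, MTT added (4 h, 37 °C), detergent added, A570 read. Growth normalized to DMSO.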

In series [7] the test system is MCF7. In words: Inhibition of colony formation in human MCF7 cells at 0.6 uM incubated for 8 days by inverted phase contrast microscopic analysis. The series is classed as functional. The note with it: MCF7, 192 h, time 8 day. The method, boiled down:
as §4

Series [8] has as its target Serine/threonine-protein kinase mTOR (Homo sapiens) (UniProt P42345). In words: In vivo inhibition of mTOR in human MCF7 cells xenografted in athymic nude mouse assessed as downregulation of phosphorylated S6K level at 10 mg/kg, ip. (In general: In xenograft studies the graft and the host belong to different species.)
For series [9] the target is unchanged. In words: In vivo inhibition of mTOR in human MCF7 cells xenografted in athymic nude mouse assessed as downregulation of phosphorylated 4E-BP1 level at 10 mg/kg, ip.
The target is the same in series [10]. The series can be described thus: In vivo inhibition of mTOR in human MDA-MB-231/GFP cells xenografted in athymic nude mouse assessed as downregulation of phosphorylated S6K level at 10 mg/kg, ip.
Series [11] has the same target. In words: In vivo inhibition of mTOR in human MDA-MB-231/GFP cells xenografted in athymic nude mouse assessed as downregulation of phosphorylated 4E-BP1 level at 10 mg/kg, ip.
Series [12] can be described thus: Toxicity in athymic nude mouse xenografted with human MDA-MB-231/GFP cells assessed as reduction in body weight at 10 mg/kg, ip measured after 34 days post inoculation. The settings on record: in vivo, 816 h.
Series [13] has as its system MDA-MB-231. In words: Antitumor activity against human MDA-MB-231/GFP cells xenografted in athymic nude mouse assessed as reduction in mean tumor volume at 10 mg/kg, ip measured after 34 days post inoculation (reference value: 1835 +/- 251 mm3). The settings on record: time 34 day.

Experimental findings from ChEMBL document CHEMBL5252537, “Usnic Acid Benzylidene Analogues as Potent Mechanistic Target of Rapamycin Inhibitors for the Control of Breast Malignancies” (J Nat Prod, 2017) are described below.

Each structure is given as a SMILES string. Activity calls are given as the source filed them. The rule behind the calls is not given here.

The term IC50 denotes the concentration that gives 50% inhibition. Read a low IC50 as greater potency. The term inhibition denotes the share of the control response that was lost under treatment. `CC(=O)C1=C(O)C=C2Oc3c(C(=O)/C=C/c4ccc(OC(F)(F)F)cc4)c(O)c(C)c(O)c3[C@]2(C)C1=O`: the results for the IC50 with SK-BR-3, in the series with MCF7 [1] and in the series on MDA-MB-231 [2] were 400 nM, 280 nM and 420 nM, respectively. Moreover, the inhibition result in series [3], in series [8], in series [9], in series [10] and in [11] was “Active” each time. For the same compound, the result in the series with MDA-MB-231 [4], in the series on MDA-MB-231 [5], in the series with MDA-MB-468 and with BT-474 was Active. For the same compound, the Activity is reported as 370 um with MCF7 [6], “Non-Toxic” in series [12] and 692 mm3 with MDA-MB-231 [13]. The compound further displayed an inhibition at 0.6 µM in the series with MCF7 [7] of 75.3%.
